# From ChEMBL document CHEMBL1130215, “7-alkylidenecephalosporin esters as inhibitors of human leukocyte elastase” (J Med Chem, 1997)
# Target: T1, Neutrophil elastase (Homo sapiens, UniProt P08246)
# T1 sequence (P08246 whole entry): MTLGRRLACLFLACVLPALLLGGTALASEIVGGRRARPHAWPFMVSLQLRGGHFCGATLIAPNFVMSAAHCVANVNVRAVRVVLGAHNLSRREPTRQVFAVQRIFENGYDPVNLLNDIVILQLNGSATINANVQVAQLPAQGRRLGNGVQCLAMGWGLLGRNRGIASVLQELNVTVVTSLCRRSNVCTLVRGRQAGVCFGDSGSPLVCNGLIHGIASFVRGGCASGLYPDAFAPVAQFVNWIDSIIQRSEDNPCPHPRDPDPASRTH
# Assay: Inhibition of human leukocyte elastase
# Summary of the method: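 Enzyme preincubated 4 min with inhibitor (DMSO stock, 1 mg/mL, diluted in DMSO when needed) in 0.1 M Tris-NaCl buffer pH 7.5 with NaN3. Aliquot then added to N-(methoxysuccinyl)-Ala-Ala-Pro-Val 4-nitroanilide substrate in buffer. Residual hydrolysis rate read at 410 nm for 2 min at 1 s intervals; IC50 taken from varied inhibitor volumes.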
row,Compound,IC50
1,CC(=O)OCC1=C(C(=O)OC(c2ccccc2)c2ccccc2)N2C(=O)/C(=C\Br)C2SC1 (stereo not drawn),0.39 µM
2,CC(=O)OCC1=C(C(=O)OC(c2ccccc2)c2ccccc2)N2C(=O)/C(=C\c3ccccc3)C2SC1 (stereo not drawn),> 10 µM
3,COC(=O)/C=C1/C(=O)N2C(C(=O)OC(c3ccccc3)c3ccccc3)=C(COC(C)=O)CS(=O)(=O)C12 (stereo not drawn),8.9 µM
4,CC(=O)OCC1=C(C(=O)OC(c2ccccc2)c2ccccc2)N2C(=O)/C(=C/CO)C2SC1 (stereo not drawn),> 10 µM
5,CC(=O)OCC1=C(C(=O)OC(c2ccccc2)c2ccccc2)N2C(=O)CC2SC1 (stereo not drawn),> 10 µM
6,CC(=O)/C=C1/C(=O)N2C(C(=O)OC(c3ccccc3)c3ccccc3)=C(COC(C)=O)CSC12 (stereo not drawn),4.27 µM
7,CC(=O)OCC1=C(C(=O)OC(c2ccccc2)c2ccccc2)N2C(=O)/C(=C/c3ccccn3)C2S(=O)(=O)C1 (stereo not drawn),> 10 µM
8,CC(=O)OCC1=C(C(=O)OC(c2ccccc2)c2ccccc2)N2C(=O)C(Br)(Br)C2SC1 (stereo not drawn),1.39 µM
9,CC(=O)OCC1=C(C(=O)OC(c2ccccc2)c2ccccc2)N2C(=O)/C(=C\Br)C2S(=O)(=O)C1 (stereo not drawn),3.36 µM
10,CC(=O)OCC1=C(C(=O)OC(c2ccccc2)c2ccccc2)N2C(=O)C(=C(Br)Br)C2SC1 (stereo not drawn),0.26 µM
11,CC(=O)OCC1=C(C(=O)OC(c2ccccc2)c2ccccc2)N2C(=O)/C(=C/C(=O)OC(C)(C)C)C2S(=O)(=O)C1 (stereo not drawn),7.1 µM
12,COC(=O)/C=C1/C(=O)N2C(C(=O)OC(c3ccccc3)c3ccccc3)=C(COC(C)=O)CSC12 (stereo not drawn),2.6 µM
13,CC(=O)OCC1=C(C(=O)OC(c2ccccc2)c2ccccc2)N2C(=O)/C(=C\c3ccccc3)C2S(=O)(=O)C1 (stereo not drawn),6 µM
14,CC(=O)OCC1=C(C(=O)OC(c2ccccc2)c2ccccc2)N2C(=O)C(=C(Cl)Cl)C2S(=O)(=O)C1 (stereo not drawn),2.56 µM
15,CC(=O)OCC1=C(C(=O)OC(c2ccccc2)c2ccccc2)N2C(=O)[C@H](I)C2SC1 (stereo partly drawn),1.18 µM
16,CC(=O)OCC1=C(C(=O)OC(c2ccccc2)c2ccccc2)N2C(=O)C(=C=CC(C)(C)C)C2SC1 (stereo not drawn),> 10 µM
17,CC(=O)OCC1=C(C(=O)OC(c2ccccc2)c2ccccc2)N2C(=O)/C(=C/c3ccccn3)C2SC1 (stereo not drawn),> 10 µM
18,CC(=O)OCC1=C(C(=O)OC(c2ccccc2)c2ccccc2)N2C(=O)C(=C(Cl)Cl)C2SC1 (stereo not drawn),6.41 µM
19,C=C=C1C(=O)N2C(C(=O)OC(c3ccccc3)c3ccccc3)=C(COC(C)=O)CSC12 (stereo not drawn),9 µM

row,Compound,IC50
1,CC(=O)OCC1=C(C(=O)OC(c2ccccc2)c2ccccc2)N2C(=O)C(=C(Br)Br)C2S(=O)(=O)C1 (stereo not drawn),2.07 µM
2,CC(=O)OCC1=C(C(=O)OC(c2ccccc2)c2ccccc2)N2C(=O)/C(=C/C#N)C2S(=O)(=O)C1 (stereo not drawn),0.49 µM
3,CC(=O)OCC1=C(C(=O)OC(c2ccccc2)c2ccccc2)N2C(=O)/C(=C/c3ccccc3)C2S(=O)(=O)C1 (stereo not drawn),8.9 µM
4,CC(=O)OCC1=C(C(=O)OC(c2ccccc2)c2ccccc2)N2C(=O)/C(=C/c3ccccc3)C2SC1 (stereo not drawn),> 10 µM
5,COC(=O)/C(Br)=C1/C(=O)N2C(C(=O)OC(c3ccccc3)c3ccccc3)=C(COC(C)=O)CSC12 (stereo not drawn),0.21 µM
6,CC(=O)OCC1=C(C(=O)OC(c2ccccc2)c2ccccc2)N2C(=O)[C@@H](N)C2SC1 (stereo partly drawn),> 10 µM
7,CC(=O)OCC1=C(C(=O)OC(c2ccccc2)c2ccccc2)N2C(=O)C(=C=CBr)C2SC1 (stereo not drawn),5.4 µM
8,CO[C@H]1C(=O)N2C(C(=O)OC(c3ccccc3)c3ccccc3)=C(COC(C)=O)CSC12 (stereo partly drawn),5.35 µM
9,[2H]C(=C=C1C(=O)N2C(C(=O)OC(c3ccccc3)c3ccccc3)=C(COC(C)=O)CS(=O)(=O)C12)C(C)(C)C (stereo not drawn),13.5 µM
10,C=C=C1C(=O)N2C(C(=O)OC(c3ccccc3)c3ccccc3)=C(COC(C)=O)CS(=O)(=O)C12 (stereo not drawn),6.1 µM
11,CON(C)C(=O)/C=C1/C(=O)N2C(C(=O)OC(c3ccccc3)c3ccccc3)=C(COC(C)=O)CS(=O)(=O)C12 (stereo not drawn),> 10 µM
12,CC(=O)OCC1=C(C(=O)OC(c2ccccc2)c2ccccc2)N2C(=O)/C(=C/C=O)C2SC1 (stereo not drawn),13.9 µM
13,CC(=O)OCC1=C(C(=O)OC(c2ccccc2)c2ccccc2)N2C(=O)/C(=C/C(=O)OC(C)(C)C)C2SC1 (stereo not drawn),> 10 µM
14,CC(=O)OCC1=C(C(=O)OC(c2ccccc2)c2ccccc2)N2C(=O)/C(=C/C#N)C2SC1 (stereo not drawn),> 10 µM
15,CO[C@H]1C(=O)N2C(C(=O)OC(c3ccccc3)c3ccccc3)=C(COC(C)=O)CS(=O)(=O)C12 (stereo partly drawn),0.28 µM
16,CC(=O)OCC1=C(C(=O)OC(c2ccccc2)c2ccccc2)N2C(=O)C(=O)C2SC1 (stereo not drawn),> 10 µM
17,CC(=O)OCC1=C(C(=O)OC(c2ccccc2)c2ccccc2)N2C(=O)[C@H](Cl)C2SC1 (stereo partly drawn),6 µM
18,CC(=O)OCC1=C(C(=O)OC(c2ccccc2)c2ccccc2)N2C(=O)C(=C=CC(C)(C)C)C2S(=O)(=O)C1 (stereo not drawn),10.5 µM
19,CC(=O)/C=C1/C(=O)N2C(C(=O)OC(c3ccccc3)c3ccccc3)=C(COC(C)=O)CS(=O)(=O)C12 (stereo not drawn),> 10 µM
